Consider 21 compounds from ChEMBL document CHEMBL4261537, “Synthesis and pharmacological evaluation of multi-functional homoisoflavonoid derivatives as potent inhibitors of monoamine oxidase B and cholinesterase for the treatment of Alzheimer's disease” (Medchemcomm, 2017).

The target in data set [1] is T1, Amine oxidase [flavin-containing] A (Homo sapiens, UniProt P21397).
T1 sequence (P21397 whole entry): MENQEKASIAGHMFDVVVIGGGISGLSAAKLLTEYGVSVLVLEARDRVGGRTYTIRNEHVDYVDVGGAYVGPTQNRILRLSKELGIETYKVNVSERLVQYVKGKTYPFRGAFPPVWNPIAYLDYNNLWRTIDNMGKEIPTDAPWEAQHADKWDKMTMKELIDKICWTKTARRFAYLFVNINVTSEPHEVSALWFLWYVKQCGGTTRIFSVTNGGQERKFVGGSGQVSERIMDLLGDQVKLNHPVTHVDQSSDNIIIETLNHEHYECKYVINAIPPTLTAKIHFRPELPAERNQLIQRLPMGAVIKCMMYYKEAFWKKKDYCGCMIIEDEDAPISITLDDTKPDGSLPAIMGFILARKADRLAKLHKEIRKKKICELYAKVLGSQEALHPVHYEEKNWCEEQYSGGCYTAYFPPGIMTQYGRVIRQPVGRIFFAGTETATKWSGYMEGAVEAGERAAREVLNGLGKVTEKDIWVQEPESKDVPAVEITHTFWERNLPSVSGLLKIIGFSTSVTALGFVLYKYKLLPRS
Put plainly: Inhibition of recombinant human MAO-A assessed as reduction in H2O2 production at 100 uM using p-tyramine as substrate preincubated for 15 mins followed by substrate addition by Amplex red reagent based fluorescence assay. Summed up: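 Human MAO-A or MAO-B, each set to the same control reaction velocity. Preincubated with compound 15 min at 37°C in the dark, in sodium phosphate buffer with DMSO. Then 200 μM Amplex Red (final) added with 1 U/mL HRP and 1 mM p-tyramine. Resorufin fluorescence read at 37°C (ex 545/em 590 nm), background from enzyme-free wells subtracted. Run in triplicate, mean ± SD.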

In data set [2] the target is Acetylcholinesterase (Electrophorus electricus, UniProt O42275). Nature of the data set: Inhibition of electric eel AChE using acetylthiocholine iodide as substrate preincubated for 5 mins followed by substrate addition measured at 1 to 3 mins time interval by Ellman's method.
Chain of Acetylcholinesterase (Electrophorus electricus, UniProt O42275) (O42275 whole entry): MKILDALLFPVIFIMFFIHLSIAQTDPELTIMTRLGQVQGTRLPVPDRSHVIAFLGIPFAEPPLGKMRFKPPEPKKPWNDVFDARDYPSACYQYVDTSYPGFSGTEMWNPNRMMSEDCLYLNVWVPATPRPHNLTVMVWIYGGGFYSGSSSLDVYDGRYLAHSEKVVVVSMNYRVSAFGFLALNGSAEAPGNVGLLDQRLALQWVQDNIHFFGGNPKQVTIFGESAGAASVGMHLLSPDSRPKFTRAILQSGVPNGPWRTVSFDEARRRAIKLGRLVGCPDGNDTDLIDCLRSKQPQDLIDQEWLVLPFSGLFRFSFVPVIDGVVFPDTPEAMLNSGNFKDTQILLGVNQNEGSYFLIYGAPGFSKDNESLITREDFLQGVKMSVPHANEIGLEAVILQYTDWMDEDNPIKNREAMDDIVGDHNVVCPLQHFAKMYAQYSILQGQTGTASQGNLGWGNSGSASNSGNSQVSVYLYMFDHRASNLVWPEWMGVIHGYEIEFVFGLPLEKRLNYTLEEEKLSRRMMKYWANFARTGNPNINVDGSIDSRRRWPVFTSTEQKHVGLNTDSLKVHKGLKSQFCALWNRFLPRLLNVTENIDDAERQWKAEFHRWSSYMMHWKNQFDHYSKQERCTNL
Data set [3] has as its target T2, Amine oxidase [flavin-containing] B (Homo sapiens, UniProt P27338).
T2 sequence (P27338 whole entry): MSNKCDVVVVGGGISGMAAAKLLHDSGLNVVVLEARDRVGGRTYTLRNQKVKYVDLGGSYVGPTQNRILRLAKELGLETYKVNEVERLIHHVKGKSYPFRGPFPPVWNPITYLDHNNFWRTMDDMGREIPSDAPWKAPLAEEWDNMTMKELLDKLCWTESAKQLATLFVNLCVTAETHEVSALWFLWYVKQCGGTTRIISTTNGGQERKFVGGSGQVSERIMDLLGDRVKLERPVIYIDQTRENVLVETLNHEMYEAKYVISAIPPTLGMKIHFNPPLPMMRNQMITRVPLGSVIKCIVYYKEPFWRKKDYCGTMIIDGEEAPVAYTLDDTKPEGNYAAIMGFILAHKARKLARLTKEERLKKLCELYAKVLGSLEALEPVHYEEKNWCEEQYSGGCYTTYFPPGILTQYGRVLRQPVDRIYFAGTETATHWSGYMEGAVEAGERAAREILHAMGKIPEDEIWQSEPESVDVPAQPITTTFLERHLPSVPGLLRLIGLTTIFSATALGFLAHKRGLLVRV
Put plainly: Inhibition of recombinant human MAO-B assessed as reduction in H2O2 production using p-tyramine as substrate preincubated for 15 mins followed by substrate addition by Amplex red reagent based fluorescence assay. Summed up: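 Human MAO-A or MAO-B, each set to the same control reaction velocity. Preincubated with compound 15 min at 37°C in the dark, in sodium phosphate buffer with DMSO. Then 200 μM Amplex Red (final) added with 1 U/mL HRP and 1 mM p-tyramine. Run in triplicate, mean ± SD.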

Data set [4] has as its target Cholinesterase (Equus caballus, UniProt P81908). Nature of the data set: Inhibition of equine serum BuChE using S-butyrylthiocholine iodide as substrate preincubated for 5 mins followed by substrate addition measured at 1 to 3 mins time interval by Ellman's method. Format: ADME.
Data set [5] can be described thus: Selectivity index, ratio of IC50 for equine serum BuChE to IC50 for electric eel AChE.
The species entered for data set [6] is Homo sapiens. Nature of the data set: Selectivity index, ratio of IC50 for recombinant human MAO-A to IC50 for recombinant human MAO-B.
For data set [7], the target named is T1, Amine oxidase [flavin-containing] A. Put plainly: Inhibition of recombinant human MAO-A assessed as reduction in H2O2 production using p-tyramine as substrate preincubated for 15 mins followed by substrate addition by Amplex red reagent based fluorescence assay.
The target in data set [8] is Cholinesterase (Homo sapiens, UniProt P06276). Put plainly: Inhibition of human serum BuChE using S-butyrylthiocholine iodide as substrate preincubated for 5 mins followed by substrate addition measured at 1 to 3 mins time interval by Ellman's method. It counts as ADME. In general terms: In Ellman's method for cholinesterases, released thiocholine reacts with DTNB.
Chain of Cholinesterase (Homo sapiens, UniProt P06276) (P06276 whole entry): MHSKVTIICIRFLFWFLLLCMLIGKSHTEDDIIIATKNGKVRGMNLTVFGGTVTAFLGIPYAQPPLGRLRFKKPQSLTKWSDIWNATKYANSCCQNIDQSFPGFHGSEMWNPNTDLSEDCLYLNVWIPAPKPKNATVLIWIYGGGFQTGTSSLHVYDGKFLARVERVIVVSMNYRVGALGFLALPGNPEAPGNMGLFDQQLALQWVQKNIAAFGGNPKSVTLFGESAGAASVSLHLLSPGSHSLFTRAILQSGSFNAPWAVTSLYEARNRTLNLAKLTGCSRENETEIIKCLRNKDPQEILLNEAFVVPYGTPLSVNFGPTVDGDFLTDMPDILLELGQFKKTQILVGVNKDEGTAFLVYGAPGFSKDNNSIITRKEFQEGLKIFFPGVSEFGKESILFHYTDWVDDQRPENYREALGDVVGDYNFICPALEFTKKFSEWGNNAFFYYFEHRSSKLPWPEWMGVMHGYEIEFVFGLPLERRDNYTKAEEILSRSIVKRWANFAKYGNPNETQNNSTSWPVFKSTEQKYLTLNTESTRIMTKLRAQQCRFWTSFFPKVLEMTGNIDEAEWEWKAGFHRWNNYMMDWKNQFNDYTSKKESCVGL
Data set [9] concerns the target Acetylcholinesterase (Homo sapiens, UniProt P22303). Put plainly: Inhibition of human erythrocytes AChE using acetylthiocholine iodide as substrate preincubated for 5 mins followed by substrate addition measured at 1 to 3 mins time interval by Ellman's method.
The species entered for data set [10] is Homo sapiens. Nature of the data set: Selectivity index, ratio of IC50 for human serum BuChE to IC50 for human erythrocytes AChE.

By pIC50 is commonly meant −log10 of the IC50, conventionally taken in molar units.

pIC50: −log10 of the molar value.

Chain of Acetylcholinesterase (Homo sapiens, UniProt P22303) (P22303 whole entry): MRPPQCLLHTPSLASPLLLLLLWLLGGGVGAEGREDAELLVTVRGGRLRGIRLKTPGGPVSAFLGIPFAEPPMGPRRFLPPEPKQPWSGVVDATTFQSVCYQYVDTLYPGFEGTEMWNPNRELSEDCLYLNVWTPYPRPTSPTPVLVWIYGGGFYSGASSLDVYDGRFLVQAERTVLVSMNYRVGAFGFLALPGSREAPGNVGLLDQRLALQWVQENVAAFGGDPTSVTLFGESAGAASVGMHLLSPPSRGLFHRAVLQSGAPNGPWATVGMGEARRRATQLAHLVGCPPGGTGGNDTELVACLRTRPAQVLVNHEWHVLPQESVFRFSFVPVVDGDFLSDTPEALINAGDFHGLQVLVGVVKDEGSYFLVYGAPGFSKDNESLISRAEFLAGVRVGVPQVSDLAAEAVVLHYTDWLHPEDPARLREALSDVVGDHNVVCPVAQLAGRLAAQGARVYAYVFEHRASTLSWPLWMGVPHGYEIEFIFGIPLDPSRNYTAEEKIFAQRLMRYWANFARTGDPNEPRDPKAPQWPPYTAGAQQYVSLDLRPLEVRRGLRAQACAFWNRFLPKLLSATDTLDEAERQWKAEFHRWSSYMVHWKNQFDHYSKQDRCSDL
Chain of Cholinesterase (Equus caballus, UniProt P81908) (P81908 whole entry): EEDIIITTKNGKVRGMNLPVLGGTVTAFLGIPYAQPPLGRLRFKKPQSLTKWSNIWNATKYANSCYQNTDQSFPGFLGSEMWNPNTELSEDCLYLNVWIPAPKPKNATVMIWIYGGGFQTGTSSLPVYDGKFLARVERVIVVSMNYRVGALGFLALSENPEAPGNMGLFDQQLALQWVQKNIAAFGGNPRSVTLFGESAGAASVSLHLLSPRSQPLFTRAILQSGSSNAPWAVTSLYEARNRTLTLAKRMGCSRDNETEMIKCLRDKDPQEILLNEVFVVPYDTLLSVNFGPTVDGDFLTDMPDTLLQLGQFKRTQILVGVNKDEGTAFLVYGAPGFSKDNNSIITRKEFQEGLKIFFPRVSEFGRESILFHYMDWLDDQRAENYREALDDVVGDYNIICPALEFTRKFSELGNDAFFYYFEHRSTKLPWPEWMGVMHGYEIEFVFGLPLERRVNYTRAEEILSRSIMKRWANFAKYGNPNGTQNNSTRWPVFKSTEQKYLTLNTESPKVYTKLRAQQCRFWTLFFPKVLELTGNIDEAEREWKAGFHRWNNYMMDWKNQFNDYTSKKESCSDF

Take `CN(C)CCOc1ccccc1/C=C1\COc2ccccc2C1=O`: the “inhibition (INH)” value in [1] is given as “Not Active”. Further, the figures for the pIC50 in [2], in data set [3] and in data set [4] were 4.19, less than 4.00 and 5.00, respectively. The Ratio IC50 in data set [5] is 0.154; in data set [6] it was greater than 1.

In the case of `CN1CCN(CCCOc2ccc(/C=C3\COc4ccccc4C3=O)cc2)CC1`, the “inhibition (INH)” value in [1] is “Not Active”. Also, the pIC50 in data set [2] is 5.00; in [3] it was 4.64; in [4], 4.81. The Ratio IC50 in data set [5] is 1.53; in data set [6], greater than 4.41.

On to `CN(C)CCCOc1cccc(/C=C2\COc3ccccc3C2=O)c1`, for which the pIC50 in data set [7] is 4.03; in [8], 4.41; in [9], 4.59; in data set [2], 5.30; in [3], 7.32; in [4], 5.67. Besides, the values for the Ratio IC50 in data set [10], in data set [5] and in [6] were 1.53, 0.435 and 1940, respectively.

Consider `CN(C)CCOc1cccc(/C=C2\COc3ccccc3C2=O)c1`, for which the pIC50 in data set [7] was 4.42; in data set [8] it was 5.35; in [9], 5.85; in [2], 5.98; in [3] it was 6.24; in data set [4], 5.08. Besides, the Ratio IC50 in data set [10] came to 3.15; in data set [5], 8.05; in data set [6], 66.5.

With `CCN(CCCCCCOc1ccc(/C=C2\COc3ccccc3C2=O)cc1)Cc1ccccc1`, the “inhibition (INH)” value in data set [1] is recorded as “Not Active”. In addition, the pIC50 in data set [2] was 4.77; in data set [3], less than 4.00; in data set [4], 4.40. Also, the Ratio IC50 in data set [5] is 2.36; in [6] it was greater than 1.

Regarding `CCN(CC)CCCCOc1ccc(/C=C2\COc3ccccc3C2=O)cc1`, the pIC50 in [7] is 4.28; in data set [8] it was 4.95; in data set [9], 4.85; in [2], 5.21; in [3], 5.54; in [4], 5.34. Besides, the Ratio IC50 is 0.801 in [10], 0.756 in data set [5] and 18.5 in data set [6].

`CCN(CC)CCOc1ccccc1/C=C1\COc2ccccc2C1=O`: the “inhibition (INH)” value in data set [1] was “Not Active”. Moreover, the pIC50 is 4.19 in data set [2], 4.36 in data set [3] and 4.94 in [4]. The Ratio IC50 in [5] was 0.176; in [6], greater than 2.64.

Consider `CN(C)CCCOc1ccc(/C=C2\COc3ccccc3C2=O)cc1`, for which, in data set [1], the “inhibition (INH)” value is recorded as “Not Active”. For the same compound, the pIC50 in data set [2] was 5.28; in [3], 7.36; in data set [4], 4.69. Moreover, the Ratio IC50 in data set [5] is 3.9; in data set [6] it was greater than 2280.

As for `CN(CCOc1ccc(/C=C2\COc3ccccc3C2=O)cc1)Cc1ccccc1`, the “inhibition (INH)” value in data set [1] is listed as “Not Active”. The pIC50 is 4.71 in data set [2], 5.64 in [3] and 4.38 in data set [4]. Further, the Ratio IC50 in data set [5] is 2.14; in data set [6], greater than 43.8.

As for `CN(C)CCCCCCOc1ccc(/C=C2\COc3ccccc3C2=O)cc1`, the pIC50 in data set [7] was 4.41; in data set [2] it was 4.89; in data set [3], 5.49; in data set [4] it was 5.04. Moreover, the Ratio IC50 in data set [5] worked out at 0.712; in [6], 12.1.

`CN1CCN(CCCCOc2ccc(/C=C3\COc4ccccc4C3=O)cc2)CC1`: the “inhibition (INH)” value in data set [1] is on record as “Not Active”. Also, the pIC50 in data set [2] was 4.89; in [3], 4.79; in data set [4] it was 4.98. In addition, the Ratio IC50 in data set [5] is 0.799; in [6], greater than 6.1.

As for `CN(C)CCCOc1ccccc1/C=C1\COc2ccccc2C1=O`, in data set [1], the “inhibition (INH)” value is “Not Active”. Further, the pIC50 in data set [2] is 4.12; in data set [3] it was less than 4.00; in data set [4], 5.06. For the same compound, the Ratio IC50 is 0.116 in data set [5] and greater than 1 in data set [6].

Consider `CCN(CCCOc1ccc(/C=C2\COc3ccccc3C2=O)cc1)Cc1ccccc1`, for which the pIC50 in [2] is 4.53; in data set [3] it was 5.80; in data set [4] it was 4.77. In data set [5], the Ratio IC50 turned out to be 0.583.

Regarding `CN(CCCCCCOc1ccc(/C=C2\COc3ccccc3C2=O)cc1)Cc1ccccc1`, the “inhibition (INH)” value in data set [1] is reported as “Not Active”. For the same compound, the pIC50 is 4.70 in data set [8]; 4.39 in data set [9]; 5.75 in data set [2]; less than 4.00 in data set [3]; 4.29 in data set [4]. Moreover, the figures for the Ratio IC50 in data set [10], in data set [5] and in [6] were 0.489, 28.7 and greater than 1, respectively.

For the compound `CCN(CC)CCCOc1cccc(/C=C2\COc3ccccc3C2=O)c1`, the pIC50 in data set [7] was 4.19; in data set [2], 4.85; in [3], 4.74; in data set [4], 5.99. For the same compound, the values for the Ratio IC50 in data set [5] and in [6] were 0.0732 and 3.55, respectively.

`CCN(CC)CCCOc1ccc(/C=C2\COc3ccccc3C2=O)cc1`: the pIC50 is 4.20 in [7], 5.49 in data set [2], 6.78 in [3] and 5.08 in data set [4]. In addition, the results for the Ratio IC50 in data set [5] and in data set [6] were 2.58 and 379, respectively.

In the case of `O=C1/C(=C/c2ccc(OCCN3CCN(Cc4ccccc4)CC3)cc2)COc2ccccc21`, in data set [1], the “inhibition (INH)” value is given as “Not Active”. The pIC50 was 4.68 in [2], 4.01 in [3] and 4.50 in [4]. For the same compound, the Ratio IC50 was 1.5 in data set [5] and greater than 1.03 in [6].

`CN(C)CCCCOc1ccc(/C=C2\COc3ccccc3C2=O)cc1`: the “inhibition (INH)” value in data set [1] is listed as “Not Active”. For the same compound, the pIC50 in [2] was 4.91; in [3] it was 6.12; in [4] it was 4.72. For the same compound, the values for the Ratio IC50 in [5] and in data set [6] were 1.54 and greater than 132, respectively.

For `CN1CCN(CCCCCCOc2ccc(/C=C3\COc4ccccc4C3=O)cc2)CC1`, the “inhibition (INH)” value in [1] was “Not Active”. Moreover, the pIC50 in [2] is 4.49; in data set [3], 5.20; in data set [4], 4.56. Besides, the Ratio IC50 in data set [5] was 0.843; in data set [6] it was greater than 16.1.

On to `CN(CCCOc1ccc(/C=C2\COc3ccccc3C2=O)cc1)Cc1ccccc1`, for which the “inhibition (INH)” value in data set [1] is “Not Active”. Moreover, the pIC50 in [2] is 4.28; in data set [3], 6.06; in data set [4] it was 4.71. In addition, the Ratio IC50 is 0.369 in data set [5] and greater than 114 in data set [6].

Turning to `CCN(CCOc1ccc(/C=C2\COc3ccccc3C2=O)cc1)Cc1ccccc1`, in [1], the “inhibition (INH)” value was “Not Active”. Also, the values for the pIC50 in [2], in [3] and in [4] were 5.89, 5.37 and 4.31, respectively. Moreover, the results for the Ratio IC50 in [5] and in [6] were 38.3 and greater than 23.3, respectively.
